Laboratory results taken from ChEMBL document CHEMBL1125652, “Kynurenic acid derivatives. Structure-activity relationships for excitatory amino acid antagonism and identification of potent and selective antagonists at the glycine site on the N-methyl-D-aspartate receptor” (J Med Chem, 1991).
Calls of active or inactive are those of the source. No cut-off for these calls is given here.

Experiments:
Glutamate NMDA receptor [1] = experiment: Inhibition of [3H]glycine binding to glycine site of N-methyl-D-aspartate glutamate receptor in rat cortical membranes; assay type: cell membranes, Membrane
[2] = molecular target: T1, Glutamate receptor ionotropic, kainate (Rattus norvegicus) (UniProt P22756+Q01812+P42260+P42264+Q63273); experiment: Apparent dissociation constant of [3H]kainate from Ionotropic glutamate receptor ionotropic kainate was determined in rat cortical slice preparation
In short: (§1)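 Rat cortical slice preparation; test compound antagonism of depolarizations evoked by agonists N-methyl-D-aspartic acid, quisqualic acid or kainic acid, expressed as apparent Kb.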

[3] = molecular target: T2, Glutamate receptor ionotropic, AMPA (Rattus norvegicus) (UniProt P19491+P19492+P19493+P19490); experiment: Apparent dissociation constant of [3H]AMPA from Quisqualate receptor was determined in rat cortical slice preparation at 100 uM; Inactive; in short: as §1
[4] = molecular target: Glutamate receptor ionotropic, kainate; experiment: Inhibition of [3H]-kainic acid binding to kainate receptor of rat cortical membrane
[5] = molecular target: Glutamate receptor ionotropic, AMPA (Rattus norvegicus, UniProt P19490+P19491+P19492+P19493); experiment: Inhibition of [3H]-AMPA binding to AMPA receptor of rat cortical membrane
Glutamate NMDA receptor [6] = experiment: Inhibition of [3H]-glutamate binding to N-methyl-D-aspartate glutamate receptor of rat cortical membranes; assay type: cell membranes, Membrane
[7] = molecular target: T3, Glutamate NMDA receptor (Rattus norvegicus) (UniProt P35439+Q00959+Q00960+Q00961+Q62645+Q8VHN2+Q9R1M7); experiment: Apparent dissociation constant of [3H]glycine from N-methyl-D-aspartate glutamate receptor in rat cortical slice preparation expressed as log values.; in short: as §1
[8] = molecular target: T3, Glutamate NMDA receptor (Rattus norvegicus); experiment: Apparent dissociation constant of [3H]-glycine from N-methyl-D-aspartate glutamate receptor in rat cortical slice preparation at 100 uM; Inactive; in short: as §1
[9] = molecular target: T2, Glutamate receptor ionotropic, AMPA (Rattus norvegicus); experiment: Apparent dissociation constant of [3H]AMPA from quisqualate receptor of rat cortical slices; assay type: protein-complex assay; in short: as §1
[10] = molecular target: T1, Glutamate receptor ionotropic, kainate (Rattus norvegicus); experiment: Apparent dissociation constant of [3H]kainate from ionotropic glutamate receptor kainate of rat cortical slice at 100 uM; Inactive; assay type: protein-complex assay; in short: as §1
[11] = molecular target: T3, Glutamate NMDA receptor (Rattus norvegicus); experiment: Apparent dissociation constant of [3H]glycine from N-methyl-D-aspartate glutamate receptor of rat cortical slices; assay type: protein-complex assay
In short: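 Antagonism of NMDA-induced depolarizations in a rat cortical slice preparation, where endogenous glycine is present at supersaturating levels. Apparent Kb was obtained from dose ratios, with a dose ratio under 2 at a stated concentration reported as ">". Kb values are means of at least three experiments.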

[12] = molecular target: T1, Glutamate receptor ionotropic, kainate (Rattus norvegicus); experiment: Apparent dissociation constant for [3H]kainate from Ionotropic glutamate receptor kainate of rat cortical slices; assay type: protein-complex assay
In short: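 Functional antagonism of kainate-induced depolarizations in rat cortical slices. Apparent Kb was obtained from dose ratios, with a dose ratio under 2 at a stated concentration reported as ">". Kb values are means of at least three experiments.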

Structure (SMILES) | IC50 (Glutamate NMDA receptor [1]) [µM] | Kb [2] [µM] | -Log 1/Kb [7] | further results
O=C(O)c1cc(O)c2c(C(F)(F)F)cc(C(F)(F)F)cc2n1 | > 100 |  |  | 
O=[N+]([O-])c1ccc2nc(O)c(O)nc2c1 | 8.3 | 4.6 |  | 
O=C(O)C(=O)Nc1cc(Cl)cc(Cl)c1 | 6.8 |  |  | Kb [3]: inactive
O=C(O)c1cc(O)c2cc(Cl)ccc2n1 | > 100 | 19 |  | IC50 [4]: > 300 µM; IC50 [5]: 41 µM; IC50 (Glutamate NMDA receptor [6]): > 300 µM
COc1ccc2c(O)cc(C(=O)O)nc2c1 | > 100 |  |  | 
O=C(O)c1nc2cc(Cl)ccc2[nH]1 | 5.6 |  |  | 
CSc1ccc2c(O)cc(C(=O)O)nc2c1 |  |  | 2.67 | 
O=C(O)c1cc(O)c2ccc(Br)cc2n1 | 0.85 |  | 5.1 | 
Oc1nc2cc(Cl)c(Cl)cc2nc1O [2,3-DIHYDROXY-6,7-DICHLOROQUINOXALINE] | 3.1 | 9 |  | 
CCCCc1ccc2c(O)cc(C(=O)O)nc2c1 | > 100 |  |  | 
CCc1cc(Cl)cc2nc(C(=O)O)cc(O)c12 | 0.26 |  | 6 | 
O=C(O)c1cc(O)c2c(Cl)cc(Cl)cc2n1 | 0.2 | > 30 |  | IC50 [4]: > 300 µM; IC50 (Glutamate NMDA receptor [6]): > 100 µM
COc1ccc2nc(C(=O)O)cc(O)c2c1 |  | 32 |  | Kb [8]: inactive; Kb [9]: 87 µM
CCc1cc(Br)c2c(O)cc(C(=O)O)nc2c1 | 3.2 |  | 4.72 | 
C=Cc1ccc2c(O)cc(C(=O)O)nc2c1 | > 100 |  | 3.58 | 
CCCc1ccc2c(O)cc(C(=O)O)nc2c1 | > 100 |  |  | 
O=C(O)c1cc(O)c2cc(Br)ccc2n1 |  | 30 |  | Kb [9]: 28 µM
O=C(O)c1cc(O)c2c(I)cc(Cl)cc2n1 | 0.032 |  | 6.4 | 
O=C(O)c1cc(O)c2c(Br)cc(Br)cc2n1 | 0.086 |  | 5.8 | 
O=C(O)c1cc(O)c2c(C(F)(F)F)cccc2n1 |  |  | 4.46 | 
Cc1cc(Br)c2c(O)cc(C(=O)O)nc2c1 | 0.82 |  | 5.68 | 
Oc1nc2ccccc2nc1O | 38.6 | > 100 |  | 
Cc1cc2[nH]c(=O)c(=O)n(C)c2cc1C | 6.6 | 47 |  | 
CCCCc1cccc2nc(C(=O)O)cc(O)c12 | > 100 |  | 3.31 | 

Structure (SMILES) | IC50 (Glutamate NMDA receptor [1]) [µM] | Kb [2] [µM] | -Log 1/Kb [7] | further results
O=C(O)c1cc(O)c2c(I)cccc2n1 | 0.63 |  | 5.12 | 
Oc1nc2cc(Cl)cc(Cl)c2nc1O | 3.4 | 22 |  | 
O=C(O)c1cc(O)c2cccc(Cl)c2n1 | > 100 |  |  | Kb [8]: inactive; Kb [3]: inactive; Kb [10]: inactive
CCc1ccc2c(O)cc(C(=O)O)nc2c1 | > 100 |  | 3.82 | 
C=Cc1cccc2nc(C(=O)O)cc(O)c12 | > 100 |  |  | 
Cc1cc2nc(O)c(O)nc2cc1C |  | 27 |  | 
Cc1ccc2c(O)cc(C(=O)O)nc2c1 | 1.8 |  | 4.47 | 
O=C(O)c1cc(O)c2ccc(F)cc2n1 |  |  | 4.5 | 
O=C(O)c1cc(O)c2ccc([N+](=O)[O-])cc2n1 |  |  | 4.11 | 
O=C(O)c1cc(O)c2cc(C(F)(F)F)ccc2n1 |  | > 100 |  | Kb [8]: inactive; Kb [9]: > 100 µM
O=C(O)c1cc(O)c2cc(F)ccc2n1 |  | 55 |  | Kb [9]: 48 µM
CCc1cc(Cl)c2c(O)cc(C(=O)O)nc2c1 | 4.9 |  | 4.42 | 
O=C(O)c1cc(O)c2ccc(Cl)cc2n1 [7-CHLOROKYNURENIC ACID] | 0.56 | 50 | 5.15 | IC50 [4]: > 1000 µM; IC50 [5]: 153 µM; IC50 (Glutamate NMDA receptor [6]): 169 µM
Cc1cc2[nH]c(=O)c(=O)[nH]c2cc1C | 2.3 |  |  | 
CCc1cccc2nc(C(=O)O)cc(O)c12 | 4.8 |  | 5.26 | 
CCc1cc(Br)cc2nc(C(=O)O)cc(O)c12 | 0.066 |  | 5.75 | 
O=C(O)c1cc(O)c2c(F)cccc2n1 |  |  | 4.39 | 
O=c1[nH]c2ccc(Cl)cc2[nH]c1=O | 8.4 |  |  | 
Oc1nc2ccc(Cl)cc2nc1O |  | 26 |  | 
Cc1cc(C)c2c(O)cc(C(=O)O)nc2c1 | 0.54 |  | 5.16 | 
O=C(O)c1cc(O)c2c(Cl)c(Cl)c(Cl)cc2n1 | 2.4 | 14 |  | 
O=C(O)c1cc(=O)c2ccccc2[nH]1 [TRANSTORINE] |  | 89 |  | IC50 [4]: > 1000 µM; IC50 [5]: 101 µM
CSc1ccc2nc(C(=O)O)cc(O)c2c1 |  | 43 |  | Kb [9]: 56 µM
O=C(O)c1cc(O)c2cc([N+](=O)[O-])ccc2n1 |  | 49 |  | Kb [8]: inactive; Kb [9]: 52 µM

Structure (SMILES) | IC50 (Glutamate NMDA receptor [1]) [µM] | Kb [2] [µM] | -Log 1/Kb [7] | further results
Cc1cc(I)cc2nc(C(=O)O)cc(O)c12 | 1.2 |  | 5.05 | 
O=C(O)c1cc(O)c2ccc(C(F)(F)F)cc2n1 |  |  | 3.52 | 
O=C(O)c1cc(O)c2c([N+](=O)[O-])cc([N+](=O)[O-])cc2n1 | > 100 |  |  | 
O=C(O)c1cc(O)c2c(Cl)cccc2n1 | 5.2 | > 100 | 4.43 | 
Cc1cc2c(cc1C)n(C)c(=O)c(=O)n2C | > 100 |  |  | 
O=C(O)c1cc(O)c2cc(I)ccc2n1 |  | 37 |  | Kb [9]: 56 µM
Cc1cccc2nc(C(=O)O)cc(O)c12 | 2.1 |  | 4.68 | 
CCCc1cccc2nc(C(=O)O)cc(O)c12 |  |  | 3.4 | 
O=C(O)c1cc(O)c2c(Br)cccc2n1 |  |  | 4.7 | 
Cc1ccc2nc(C(=O)O)cc(O)c2c1 |  | 59 |  | Kb [8]: inactive; Kb [9]: 66 µM
Cc1cc(Br)cc2nc(C(=O)O)cc(O)c12 | 1.1 |  | 5.58 | 
Cn1c(C(=O)O)cc(=O)c2c(Cl)cc(Cl)cc21 | > 100 |  |  | Kb [8]: inactive; Kb [3]: inactive; Kb [10]: inactive
CCc1ccc2nc(C(=O)O)cc(O)c2c1 |  | > 100 |  | Kb [8]: inactive; Kb [9]: > 100 µM
O=C(O)CNc1cc(Cl)cc(Cl)c1 | 49 |  |  | Kb [3]: inactive
O=C(O)c1cc(O)c2ccc(I)cc2n1 | 3.6 |  | 4.33 | 
COc1cc(C(=O)O)nc2cc(Cl)cc(Cl)c12 | 100 |  |  | Kb [8]: inactive; Kb [3]: inactive; Kb [10]: inactive
CC(C)c1ccc2c(O)cc(C(=O)O)nc2c1 | > 100 |  |  | 
Oc1nc2cccc(Cl)c2nc1O | 56.3 | > 100 |  | 
O=[N+]([O-])c1cc2nc(O)c(O)nc2cc1[N+](=O)[O-] |  |  |  | Kb [11]: 5.3 µM; Kb [12]: 1.29 µM
O=C(O)c1cc(O)c2c(Cl)cc(I)cc2n1 | 0.65 |  | 5 | 
Cc1cc(I)c2c(O)cc(C(=O)O)nc2c1 | 0.27 |  | 6 | 
COc1nc2cc(C)c(C)cc2nc1OC | > 100 |  |  | 
